Here are results for five compounds from ChEMBL document CHEMBL5150043, “Discovery of Anthranilic Acid Derivatives as Difluoromethylornithine Adjunct Agents That Inhibit Far Upstream Element Binding Protein 1 (FUBP1) Function” (J Med Chem, 2022).

The test system of data set [1] is L3.6pl. Briefly: Inhibition of FUBP1/DNA FUSE region interaction in human […] cells assessed as reduction in c-myc protein level at 20 to 60 uM incubated for 24 hrs by Western blot analysis. Format: cell-based. The following applies: dose 20-60 µM. Summed up: (§1)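 Western blot of L3.6pl cells after 24 h compound treatment with matched DMSO loading; c-Myc, p21 and FUBP1 probed, GAPDH as loading control; at least three independent experiments.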
(A western blot detects proteins with antibodies after separation by electrophoresis.)

Data set [2] deals with CHO-K1. Briefly: Inhibition of spermidine uptake in chinese hamster CHO-K1 cells assessed as decrease in cell growth by measuring cellular ATP content measured after 48 hrs in presence of DFMO and spermidine by ATPlite assay. The following applies: Cricetulus griseus, CHO-K1, 48 h. For orientation: Cellular ATP, detected with luciferase, serves as a proxy for viable cell number.

Data set [3] concerns L3.6pl. Briefly: Decrease in intracellular polyamine level in human L3.6pl cells assessed as total polyamine level at 60 uM incubated for 24 hrs by HPLC analysis. Format: functional, cell-based. Summed up: (§2)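 L3.6pl cells incubated 24 h at 37 °C with compound (60 μM) or 0.6% DMSO vehicle; native intracellular polyamines then measured; mean ± SD (n = 3).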
The test system of data set [4] is L3.6pl. Briefly: Inhibition of FUBP1/DNA FUSE region interaction in human […] cells assessed as reduction in c-Myc FUSE DNA pull down at 60 uM incubated for 24 hrs by qRT-PCR analysis. Format: cell-based. Summed up: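 ChIP: L3.6pl cells ± compound (60 μM) 24 h; crosslinked FUBP1–DNA immunoprecipitated with FUBP1 antibody, crosslink reversed, FUSE sequence upstream of c-Myc promoter amplified by qPCR; mean fold change ± SEM (n = 2).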
On the technique in general: Quantitative PCR measures a nucleic acid by following its amplification.

In data set [5] the test system is L3.6pl. Briefly: Inhibition of FUBP1/DNA FUSE region interaction in human […] cells assessed as increase in p21 protein level at 20 to 60 uM incubated for 24 hrs by Western blot analysis. Format: cell-based. The following applies: dose 20-60 µM. Summed up: as §1
Data set [6] has as its system CHO-K1. Briefly: Cytotoxicity against chinese hamster CHO-K1 cells assessed as decrease in cell viability measured after 48 hrs by ATPlite assay. Format: toxicity, cell-based, Cricetulus griseus. Particulars: cho-k1, 48 h. The method, boiled down:
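CHO-K1 cells dosed alone in 384-well format in parallel with Assays 1 and 2; MTC taken as highest concentration giving ≥90% relative growth versus untreated control; typical error ±10% (n = 3).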

For data set [7], the target named is T1, Far upstream element-binding protein 1 (Homo sapiens) (UniProt Q96AE4).
T1 sequence (whole entry): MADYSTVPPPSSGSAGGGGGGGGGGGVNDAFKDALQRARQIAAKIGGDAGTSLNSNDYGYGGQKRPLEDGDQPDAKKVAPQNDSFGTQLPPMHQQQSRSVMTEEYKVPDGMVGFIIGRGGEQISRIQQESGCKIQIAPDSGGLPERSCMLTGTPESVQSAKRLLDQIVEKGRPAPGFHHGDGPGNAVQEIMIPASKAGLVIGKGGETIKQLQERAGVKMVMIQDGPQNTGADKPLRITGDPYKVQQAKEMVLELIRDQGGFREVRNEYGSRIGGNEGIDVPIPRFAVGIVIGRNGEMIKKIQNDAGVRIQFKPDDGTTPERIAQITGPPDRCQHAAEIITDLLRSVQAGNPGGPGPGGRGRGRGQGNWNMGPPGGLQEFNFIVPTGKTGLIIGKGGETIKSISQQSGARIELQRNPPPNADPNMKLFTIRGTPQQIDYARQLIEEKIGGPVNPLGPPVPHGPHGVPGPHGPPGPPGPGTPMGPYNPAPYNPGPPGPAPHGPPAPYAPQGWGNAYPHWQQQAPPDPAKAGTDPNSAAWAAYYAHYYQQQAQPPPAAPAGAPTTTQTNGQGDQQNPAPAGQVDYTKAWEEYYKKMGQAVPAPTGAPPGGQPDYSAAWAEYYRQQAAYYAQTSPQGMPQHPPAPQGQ
Briefly: Binding affinity to recombinant GST tagged FUBP1 KH3-KH4 domain (unknown origin) assessed as decrease in FUBP1-FUSE DNA bound complex using 5'-IRDye700 tagged TGTATATTCCCTCGGG oligonucleotide as substrate at 30 to 60 uM measured for 30 mins by Gel shift assay relative to control. Particulars: dose 30-60 µM, DDE = dose-dependent effect.

Data set [8] is described as follows: Cytotoxicity against human L3.6pl cells assessed as inhibition of cell growth measured after 72 hrs by ATPlite assay. Format: toxicity, cell-based.
Data set [9] has as its system L3.6pl. Briefly: Cytotoxicity against human L3.6pl cells assessed as cell viability measured after 72 hrs by ATPlite assay. Format: toxicity, cell-based. The method, boiled down:
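L3.6pl human pancreatic cancer cells in 96-well format were exposed to compound alone for 72 h. Growth was expressed relative to an untreated control. MTC is the highest concentration with relative growth still >90%. […] Data come from two or more experiments, each run in triplicate (n ≥ 6).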

Data set [10] concerns L3.6pl. Briefly: Decrease in intracellular polyamine level in human L3.6pl cells assessed as spermine level at 60 uM incubated for 24 hrs by HPLC analysis. Format: functional, cell-based. The method, boiled down: as §2
The nature of data set [11]: Inhibition of spermidine uptake chinese hamster CHO-K1 cells assessed as decrease in cell growth by measuring cellular ATP content measured after 48 hrs in presence of DFMO and spermidine by ATPlite assay. Format: functional, cell-based. The following applies: Cricetulus griseus, CHO-K1, 48 h.
Data set [12] relates to L3.6pl. Briefly: Inhibition of FUBP1/DNA FUSE region interaction in human […] cells assessed as increase in p21 mRNA level at 20 to 60 uM incubated for 24 hrs by qRT-PCR analysis. Particulars: dose 20-60 µM. Format: cell-based. The method, boiled down:
(§3)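 L3.6pl cells treated 24 h with compound or matched DMSO; p21 and c-Myc mRNA by qRT-PCR, normalized to β-actin; log mean ± SD (n = 2).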

The test system of data set [13] is L3.6pl. Briefly: Decrease in intracellular polyamine level in human L3.6pl cells assessed as spermidine level at 60 uM incubated for 24 hrs by HPLC analysis. Format: functional, cell-based. The method, boiled down:
as §2

Data set [14] has as its system L3.6pl. Briefly: Inhibition of FUBP1/DNA FUSE region interaction in human […] cells assessed as decrease in c-myc mRNA level at 20 to 60 uM incubated for 24 hrs by qRT-PCR analysis. Format: cell-based. Particulars: dose 20-60 µM. The method, boiled down:
as §3

Data set [15] deals with L3.6pl. Briefly: Decrease in intracellular polyamine level in human L3.6pl cells assessed as putrescine level at 60 uM incubated for 24 hrs by HPLC analysis. Format: functional, cell-based. The method, boiled down:
as §2

Data set [16] relates to L3.6pl. Briefly: Inhibition of polyamine uptake in human L3.6pl cells assessed as inhibition of Ant44-induced toxicity by measuring cellular ATP content at MTC measured after 72 hrs in presence of Ant44 by ATPlite assay. Format: functional. The method, boiled down: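 L3.6pl cells, Ant44 challenge over 72 h, compound dosed up to its MTC; ECx = percentage effect at the MTC on scale from Ant44-only (50% growth) to untreated (100%); average of ≥2 experiments in triplicate (n ≥ 6).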

Data set [17] can be described thus: Inhibition of spermidine uptake in human L3.6pl cells assessed as inhibition of cell growth by measuring cellular ATP content at MTC measured after 72 hrs in presence of DFMO and spermidine by ATPlite assay. Format: functional. The method, boiled down:
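L3.6pl cells with DFMO and spermidine over 72 h, compound dosed up to its MTC; ECx = percentage effect at the MTC on scale between DFMO-only (50%) and DFMO + Spd (100%) controls; average of ≥2 experiments in triplicate (n ≥ 6).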

Data set [18] deals with L3.6pl. Briefly: Inhibition of polyamine transport system in human L3.6pl cells assessed as reduction in [3H] spermidine uptake preincubated for 72 hrs in presence of DFMO followed by [3H]-spermidine addition and measured after 15 mins by scintillation counter method. Format: cell-based. Particulars: time 72.25 hrs. Summed up:
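L3.6pl cells incubated 72 h with DFMO alone or DFMO plus compound, then 3H-Spd added for 15 min; intracellular 3H-Spd measured; mean ± SD (n = 3).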

Data set [19] has as its system L3.6pl. Briefly: Inhibition of polyamine transport system in human L3.6pl cells assessed as reduction in [3H] spermidine uptake preincubated for 24 hrs followed by [3H]-spermidine addition and measured after 15 mins by scintillation counter method. Format: cell-based. The following applies: time 24.25 hrs. The method, boiled down:
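L3.6pl cells pretreated 24 h with compound, then 3H-Spd added for 15 min; intracellular 3H-Spd measured; mean ± SD (n = 3).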

Molecules are shown by their SMILES. Calls of active or inactive are those of the source. The rule behind the calls is not given here. Bounds are passed on as bounds.

In the case of `COc1ccc(C(=O)Nc2ccc(N3CCN(c4cc(Cl)ccc4C)CC3)cc2C(=O)O)cc1`, the inhibition result in the data set on L3.6pl [1] (DDE = dose-dependent effect) and with L3.6pl [5] (DDE = dose-dependent effect) was “Dde” throughout. Further, the concentration giving a half-maximal response (EC50) – broadly, the concentration at which the effect is half-maximal – with CHO-K1 [2] is 8 µM; in [11] it was above 40 µM. The result in the data set on L3.6pl [3], in the data set with L3.6pl [10], with L3.6pl [13] and in the data set with L3.6pl [15] was Active. Moreover, the inhibition result in the data set with L3.6pl [4], in the data set with L3.6pl [12] and in the data set with L3.6pl [14] was “Active” in each case. Moreover, the MTC in the data set on CHO-K1 [6] turned out to be 13 µM; in the data set with L3.6pl [9] it was 8 µM. The Activity result in data set [7] is “Dde”. Further, in [8], the half-maximal inhibitory concentration (IC50) (in general, the concentration needed to halve the response being measured) at 72 h is 16.8 µM.

On to `COc1ccc(-c2cc(C(F)(F)F)n3nc(-c4cccs4)cc3n2)cc1OC`, for which the inhibition entry in the data set on L3.6pl [1] and in the data set with L3.6pl [5] was “Active” in each case.

With `NCCCC(N)(C(=O)O)C(F)F` (stereo not drawn), the result in the data set with L3.6pl [13] and in the data set on L3.6pl [15] was Active.

Regarding `COc1ccccc1C(=O)Nc1ccc(N2CCC(Oc3ccccc3)CC2)cc1C(=O)O`, the EC50 was found to be 19 µM in the data set on CHO-K1 [2] and 32 µM in data set [11]. The MTC in the data set with CHO-K1 [6] was above 40 µM; in the data set with L3.6pl [9] it was 10 µM. Besides, the values for the inhibition (INH) (with L3.6pl [16]; in data set [17]) were 35% and 45%, respectively. Also, in [8], the IC50 at 72 h was found to be 38.6 µM.

Consider `CNCCCCNCCCCNCc1cc(CNCCCCNCCCCNC)cc(CNCCCCNCCCCNC)c1`, for which the inhibition entry with L3.6pl [18] and in the data set with L3.6pl [19] was “Active” each time.
